Measured values gathered from unrelated publications.
Each line is one published result; the experiments were not run side by side.
Target: Prostaglandin G/H synthase 2 (PTGS2, Homo sapiens, UniProt P35354)
Read-out: enzyme activity
Action: inhibitor
Sequence (P35354 18-604, as in one of the studies): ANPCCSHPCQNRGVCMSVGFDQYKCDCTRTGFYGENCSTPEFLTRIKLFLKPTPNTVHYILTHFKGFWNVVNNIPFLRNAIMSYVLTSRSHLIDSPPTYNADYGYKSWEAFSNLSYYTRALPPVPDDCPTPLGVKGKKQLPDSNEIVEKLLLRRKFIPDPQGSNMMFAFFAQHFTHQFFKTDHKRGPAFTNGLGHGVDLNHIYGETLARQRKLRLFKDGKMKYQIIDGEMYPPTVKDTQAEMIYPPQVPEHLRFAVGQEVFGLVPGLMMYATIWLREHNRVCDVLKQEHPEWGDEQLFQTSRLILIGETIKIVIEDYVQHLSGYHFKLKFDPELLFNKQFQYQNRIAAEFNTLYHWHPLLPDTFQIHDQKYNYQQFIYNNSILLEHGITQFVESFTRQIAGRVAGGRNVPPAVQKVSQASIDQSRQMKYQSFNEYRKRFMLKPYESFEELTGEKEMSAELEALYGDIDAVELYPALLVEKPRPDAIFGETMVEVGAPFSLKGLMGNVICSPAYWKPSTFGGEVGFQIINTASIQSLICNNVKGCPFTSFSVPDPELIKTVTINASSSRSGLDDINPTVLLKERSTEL

| SMILES | method | concentration | quantity | result |
| --- | --- | --- | --- | --- |
| Cc1ccc(-c2nc3ccccc3s2)c(-c2ccc(S(C)(=O)=O)cc2)c1 | absorbance | 10 µM | inhibition | 72% |
| Clc1ccc2c(C3CCN(CCc4c[nH]c5ccccc45)CC3)c[nH]c2c1 |  | 10 µM | inhibition | 79% |
| C[C@H](C(=O)N[C@H]1COc2ccccc2[C@@H]1S(C)(=O)=O)c1ccc(F)cc1 |  | 10 µM | inhibition | -27% |
| O=C(Nc1cccnn1)N1CCN([C@@H]2CCOc3cc(C(F)(F)F)ccc32)CC1 |  | 20 µM | inhibition | -2% |
| Cc1ncc(C)n2nc(/C=C/c3nc(N4CCCC4)cc(N4CCOCC4)n3)nc12 |  | 10 µM | inhibition | 0% |
| Nc1ncc(-c2nc(N3CCOCC3)nc(N3CCOCC3)n2)c(C(F)F)n1 |  | 10 µM | remaining activity | 99% |
| NS(=O)(=O)c1ccc(-c2ncccc2-c2nc3ccccc3s2)cc1 | absorbance | 10 µM | inhibition | 88.5% |
| COCc1c(-c2cc3cc(C)cc(OC)c3s2)c2c(N)ncnn2c1CN1CCNC(=O)C1 |  | 10 µM | inhibition | 6% |
| c1ccc(C(NCCNC(c2ccccc2)c2ccccc2)c2ccccc2)cc1 |  | 10 µM | inhibition | 0% |
| COc1ccc(-c2ccc(N)cc2-c2nc3ccccc3s2)cc1 | absorbance | 10 µM | inhibition | 10.3% |
